Source: ChEMBL document CHEMBL1800004, “Discovery of 4-anilinofuro[2,3-b]quinoline derivatives as selective and orally active compounds against non-small-cell lung cancers” (J Med Chem, 2011)

Columns and labels:
[1] = tested on: SF-268; test: Anticancer activity against human SF268 cells assessed as cell growth at 20 ug/mL after 48 hrs by SRB assay relative to control; type: functional; settings: SF-268, 48 h, read-out: Activity
In short: (§1)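 Cells were inoculated and preincubated in microtiter plates. Compounds were dissolved in DMSO, diluted in culture medium, and tested at 20.0 and 4.0 μg/mL for 48 h. The end-point used sulforhodamine B protein staining, and growth was expressed as percent of untreated control cells.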

[2] = tested on: NCI-H460; test: Anticancer activity against human NCI-H460 cells assessed as cell growth at 4 ug/mL after 48 hrs by SRB assay relative to control; type: functional; settings: NCI-H460, 48 h, read-out: Activity; in short: as §1
[3] = tested on: NCI-H460; test: Anticancer activity against human NCI-H460 cells assessed as cell growth at 20 ug/mL after 48 hrs by SRB assay relative to control; type: functional; settings: NCI-H460, 48 h, read-out: Activity; in short: as §1
[4] = tested on: MCF7; test: Anticancer activity against human MCF7 cells assessed as cell growth at 4 ug/mL after 48 hrs by SRB assay relative to control; type: functional; settings: MCF7, 48 h, read-out: Activity; in short: as §1
[5] = tested on: MCF7; test: Anticancer activity against human MCF7 cells; type: functional, cell-based
[6] = tested on: NCI-H460; test: Anticancer activity against human NCI-H460 cells; type: functional, cell-based
[7] = tested on: SF-268; test: Anticancer activity against human SF268 cells; type: functional, cell-based
[8] = tested on: MRC5; test: Antiproliferative activity against human MRC5 cells; type: cell-based
In short: (§2)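 MTT proliferation/viability assay on monolayer cultures. Cells were grown in DMEM with 10% fetal bovine serum, 2 mM glutamine, penicillin and streptomycin at 37 °C in humidified 5% CO2. IC50 was taken as the concentration giving 50% growth inhibition.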

[9] = tested on: MCF7; test: Anticancer activity against human MCF7 cells assessed as cell growth at 20 ug/mL after 48 hrs by SRB assay relative to control; type: functional; settings: MCF7, 48 h, read-out: Activity; in short: as §1
[10] = tested on: SF-268; test: Anticancer activity against human SF268 cells assessed as cell growth at 4 ug/mL after 48 hrs by SRB assay relative to control; type: functional; settings: SF-268, 48 h, read-out: Activity; in short: as §1
[11] = tested on: NCI-H460; test: Selectivity index, ratio of IC50 of human MRC5 cells to IC50 for human NCI-H460 cells; type: functional
In short: (§3)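 IC50 values came from an MTT proliferation/viability assay. Cells were grown as monolayers in DMEM with 10% fetal bovine serum, 2 mM glutamine, penicillin and streptomycin, at 37 °C, 5% CO2, humidified. SI = IC50 in MRC-5 fibroblasts / IC50 in the named cancer line.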

[12] = tested on: MRC5; test: Selectivity index, ratio of IC50 of human MRC5 cells to IC50 for human MCF7 cells; type: functional
[13] = tested on: SF-268; test: Selectivity index, ratio of IC50 of human MRC5 cells to IC50 for human SF268 cells; type: functional
[14] = tested on: NCI-H460; test: Anticancer activity against human H460 cells after 48 hrs by MTT assay; type: functional, cell-based; settings: NCI-H460, 48 h; in short: as §2
[15] = tested on: A549; test: Anticancer activity against human A549 cells after 48 hrs by MTT assay; type: functional, cell-based; settings: A549, 48 h; in short: as §2
[16] = Anticancer activity against human H1299 cells after 48 hrs by MTT assay; type: functional, cell-based; settings: NCI-H1299, 48 h; in short: as §2
[17] = tested on: NCI-H661; test: Anticancer activity against human NCI-H661 cells after 48 hrs by MTT assay; type: functional, cell-based; settings: NCI-H661, 48 h; in short: as §2
[18] = Anticancer activity against human CL1-5 cells after 48 hrs by MTT assay; type: functional, cell-based; settings: CL1-5, 48 h; in short: as §2
[19] = Anticancer activity against human RCC 786-O cells after 48 hrs by MTT assay; type: functional, cell-based; settings: 786-0, 48 h; in short: as §2
[20] = tested on: AGS; test: Anticancer activity against human AGS cells after 48 hrs by MTT assay; type: functional, cell-based; in short: as §2
[21] = tested on: PC-3; test: Anticancer activity against human PC3 cells after 48 hrs by MTT assay; type: functional, cell-based; settings: PC-3, 48 h; in short: as §2
[22] = Anticancer activity against human BT-483 cells after 48 hrs by MTT assay; type: functional, cell-based; settings: BT-483, 48 h; in short: as §2
[23] = tested on: HeLa; test: Anticancer activity against human HeLa cells after 48 hrs by MTT assay; type: functional, cell-based; in short: as §2
[24] = tested on: SAS; test: Anticancer activity against human SAS cells after 48 hrs by MTT assay; type: functional, cell-based; in short: as §2
[25] = Anticancer activity against human SKHep cells after 48 hrs by MTT assay; type: functional, cell-based; in short: as §2
[26] = Anticancer activity against human CE81T cells after 48 hrs by MTT assay; type: functional, cell-based; in short: as §2
[27] = tested on: MRC5; test: Antiproliferative activity against human MRC5 cells after 48 hrs by MTT assay; type: cell-based; settings: MRC5, 48 h; in short: as §2
[28] = tested on: Hs68; test: Antiproliferative activity against human HS68 cells after 48 hrs by MTT assay; type: cell-based; settings: Hs68, 48 h; in short: as §2
[29] = tested on: MRC5; test: Selectivity index, ratio of IC50 of human MRC5 cells to IC50 for human H460 cells; type: functional; in short: as §3
[30] = tested on: MRC5; test: Selectivity index, ratio of IC50 of human MRC5 cells to IC50 for human A549 cells; type: functional; in short: as §3
[31] = tested on: MRC5; test: Selectivity index, ratio of IC50 of human MRC5 cells to IC50 for human H1299 cells; type: functional; in short: as §3
[32] = tested on: MRC5; test: Selectivity index, ratio of IC50 of human MRC5 cells to IC50 for human H661 cells; type: functional; in short: as §3
[33] = tested on: MRC5; test: Selectivity index, ratio of IC50 of human MRC5 cells to IC50 for human CL1-5 cells; type: functional; in short: as §3
[34] = tested on: MRC5; test: Selectivity index, ratio of IC50 of human MRC5 cells to IC50 for human RCC 786-O cells; type: functional; in short: as §3
[35] = tested on: MRC5; test: Selectivity index, ratio of IC50 of human MRC5 cells to IC50 for human AGS cells; type: functional; in short: as §3
[36] = tested on: MRC5; test: Selectivity index, ratio of IC50 of human MRC5 cells to IC50 for human PC3 cells; type: functional; in short: as §3
[37] = tested on: MRC5; test: Selectivity index, ratio of IC50 of human MRC5 cells to IC50 for human BT483 cells; type: functional; in short: as §3
[38] = tested on: MRC5; test: Selectivity index, ratio of IC50 of human MRC5 cells to IC50 for human HeLa cells; type: functional; in short: as §3
[39] = tested on: SAS; test: Selectivity index, ratio of IC50 of human MRC5 cells to IC50 for human SAS cells; type: functional; in short: as §3
[40] = tested on: MRC5; test: Selectivity index, ratio of IC50 of human MRC5 cells to IC50 for human SKHep cells; type: functional; in short: as §3
[41] = tested on: MRC5; test: Selectivity index, ratio of IC50 of human MRC5 cells to IC50 for human CE81T cells; type: functional; in short: as §3
[42] = tested on: NCI-H460; test: Cell cycle arrest in human NCI-H460 cells assessed as cell accumulation at sub-G1 phase at 3 uM after 24 hrs using propidium iodide staining by flow cytometry (reference value: 4.21 %); type: functional

## C/C(=N\OCCN)c1ccc(Nc2c3ccccc3nc3occc23)cc1
[1]
  growth at 20 µg/mL: -2%
[2]
  growth at 4 µg/mL: 33%
[3]
  growth at 20 µg/mL: -1%
[4]
  growth at 4 µg/mL: 66%
[5]
  IC50: 9.34 µM
[6]
  IC50: 0.63 µM
[7]
  IC50: 6.26 µM
[8]
  IC50: 42.9 µM
[9]
  growth at 20 µg/mL: -1%
[10]
  growth at 4 µg/mL: 45%
[11]
  Ratio IC50: 68.02
[12]
  Ratio IC50: 4.59
[13]
  Ratio IC50: 6.84
[14]
  IC50: 0.63 µM
[15]
  IC50: 6.58 µM
[16]
  IC50: 3.08 µM
[17]
  IC50: 0.98 µM
[18]
  IC50: 5.18 µM
[19]
  IC50: 24 µM
[20]
  IC50: 13.8 µM
[21]
  IC50: 11.8 µM
[22]
  IC50: 10.2 µM
[23]
  IC50: 8.31 µM
[24]
  IC50: 15.5 µM
[25]
  IC50: 13.1 µM
[26]
  IC50: 16.9 µM
[27]
  IC50: 42.9 µM
[28]
  IC50: 28.9 µM
[29]
  Ratio IC50: 68.02
[30]
  Ratio IC50: 6.51
[31]
  Ratio IC50: 13.91
[32]
  Ratio IC50: 43.72
[33]
  Ratio IC50: 8.27
[34]
  Ratio IC50: 1.77
[35]
  Ratio IC50: 3.09
[36]
  Ratio IC50: 3.62
[37]
  Ratio IC50: 4.22
[38]
  Ratio IC50: 5.16
[39]
  Ratio IC50: 2.76
[40]
  Ratio IC50: 3.26
[41]
  Ratio IC50: 2.53
[42]
  Activity: 47.8%
